HNF4A DNA FP: change in binding of human HNF4 alpha to DNA; HNF4a-FITC DNA binding, fluorescence polarization, 1 h; activity change, % at 10 µM; P41235; 0.3% of 360,000 active; in the data active = activity change above about 30%, passing the limit was not always enough
CRFBP-R2 agonist: agonists of human CRF-binding protein/CRF-R2 receptor complex; activation, % at 13.2 µM; HEK293 CRF-R2/CRF-BP, calcium dye fluorescence (FLIPR); percent of saturating CRF peptide response; 0.46% of 350,000 active;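 active = activation of at least 50%, plus an integration ratio under a set limit after plate pattern correction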;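 note: plate controls were neutral control wells without compound for no effect and CRF at EC100 for full effect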
CRFR2-BP antag: CRF-BP/CRF-R2 complex antagonism; HEK293 CRF-R2/CRF-BP, CRF-induced calcium fluorescence; inhibition, % at 11.8 µM; 0.59% of 350,000 active;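 active = inhibition of the ligand-induced calcium signal above about 50% at the single tested concentration, limit read from the data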
TPT1 inh: inhibitors of Candida albicans tRNA 2'-phosphotransferase TPT1 | recombinant caTPT1, FP RNA substrate dephosphorylation | inhibition, % at 5 µM | 0.81% of 300,000 active | AID 1962;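 active = inhibition above the mean of all tested compounds plus 3 SD, set per screening campaign, cut at about 24% in these data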;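 note: plate controls were DMSO alone for no effect and ferristatin control at 100 nM for full effect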
CSN deneddyl inh: CSN deneddylation inhibition; 0.38% of 360,000 active; Purified CSN, SCF-Nedd8-OG deneddylation, fluorescence polarization; Q92905; inhibition, % at 12.5 µM; AID 651999;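 active = pattern-corrected inhibition above about 35%, with an unprinted fluorescence ratio check between 0.5 and 1.5, limit read from the data, passing the limit was not always enough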;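 note: 0% = enzyme with substrate and 100% = substrate without enzyme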
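Detection – fluorescence polarization · System – HEK293T-derived human Csn5 enzyme · Controls – substrate-only high control, full reaction low control · Timing – 90 min, room temperature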
Rpn11 inh: blocks the human proteasome subunit Rpn11. human 26S proteasome, Ub4-pepOG fluorescence polarization; 20S core pre-blocked with epoxomicin. calls only at 20 µM. 0.59% of 360,000 active;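 active = inhibition at 20 µM, scaled to each plate's controls, above about 33%, limit read from the data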
Rpn11 confirm: confirmation of human proteasome Rpn11 inhibitors | shares compounds with Rpn11 inh | purified human 26S proteasome, Ub4-pepOG fluorescence polarization; proteasome pretreated with epoxomicin | inhibition, % at 20 µM | 29% of 1,900 active
MMP-2 counter: blocks human MMP-2, flagging nonselective RPN11 hits; inhibition, % at 20 µM; shares compounds with Rpn11 inh; 4% of 1,900 active; recombinant MMP-2, FRET peptide cleavage fluorescence;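 note: human MMP-2 activated beforehand with APMA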
Target sequence (P08253 whole entry, looked up): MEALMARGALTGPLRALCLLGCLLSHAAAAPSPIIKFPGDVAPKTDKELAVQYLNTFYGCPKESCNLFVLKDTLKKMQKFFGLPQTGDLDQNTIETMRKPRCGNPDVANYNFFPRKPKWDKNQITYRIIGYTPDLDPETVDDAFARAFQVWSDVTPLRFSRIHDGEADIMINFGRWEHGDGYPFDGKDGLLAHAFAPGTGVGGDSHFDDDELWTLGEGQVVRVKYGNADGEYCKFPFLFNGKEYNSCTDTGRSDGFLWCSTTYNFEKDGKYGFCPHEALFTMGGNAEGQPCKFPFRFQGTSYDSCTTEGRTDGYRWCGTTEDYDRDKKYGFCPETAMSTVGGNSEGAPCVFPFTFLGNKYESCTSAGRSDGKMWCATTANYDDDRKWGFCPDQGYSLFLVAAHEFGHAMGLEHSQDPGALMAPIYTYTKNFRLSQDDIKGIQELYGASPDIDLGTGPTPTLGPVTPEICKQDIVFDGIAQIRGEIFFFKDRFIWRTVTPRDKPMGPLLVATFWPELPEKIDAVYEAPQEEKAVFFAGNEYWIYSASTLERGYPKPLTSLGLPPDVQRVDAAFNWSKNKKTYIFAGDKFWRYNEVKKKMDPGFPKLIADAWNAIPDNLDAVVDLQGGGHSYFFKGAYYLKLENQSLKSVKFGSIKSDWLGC
Thrombin FP: thrombin (bovine) inhibition counter-screen. inhibition, % at 20 µM. 13% of 1,900 active. bovine thrombin cleavage of Ub4-pepOG, fluorescence polarization. shares compounds with Rpn11 inh;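 active = mean inhibition at least 40% at 20 µM, or signal 3 deviations below plate average, so some actives read negative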;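 note: plate controls were thrombin with DMSO for no effect and buffer wells lacking thrombin for full effect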
* marks the source's active call; other numbers are inactive results; i = inactive; . = not tested or not shown; + = active, no number. In the library only some 2.3% were active in any assay of this set; here they are far more common. Cut-off read from the data, not from the text of the source, unless noted: active = inhibition above about 40%; inactive = the rest.

SMILES | HNF4A DNA FP | CRFBP-R2 agonist | CRFR2-BP antag | TPT1 inh | CSN deneddyl inh | Rpn11 inh | Rpn11 confirm | MMP-2 counter | Thrombin FP
CN1C(=O)c2ccc(N3CCCC3)cc2C1=O | 0 | 19 | 17 | -10 | 3 | i | . | . | .
COC(=O)c1c(C)[nH]c(C(=O)OCC(=O)c2c(N)n(CC(C)C)c(=O)n(C)c2=O)c1C | 3 | 2 | -31 | . | 4 | i | . | . | .
O=C(CN1CCN(C(=O)c2cccs2)CC1)NC1CCCCC1 | 0 | 3 | 0 | 2 | -1 | + | -9 | -34 | -24
CC(=O)N=c1c(C#N)cc2c(=O)n3ccccc3nc2n1Cc1ccccc1 | 15 | 3 | 5 | 4 | 30 | + | -22 | -37 | -18
Cc1cccc(NC(=O)c2cc(Cl)ccc2[N+](=O)[O-])c1 | 20 | -1 | 18 | 3 | 2 | + | -8 | -47 | -4
O=C(O)C(Cc1ccccc1)N1C(=O)/C(=C/C=C/c2ccco2)SC1=S (stereo unspecified) | -34 | 4 | 8 | . | 77 | + | 178* | 36 | 53*
Cc1ccc(CSc2sc(C(=O)c3ccccc3)c(N)c2C#N)cc1 | 10 | 0 | 1 | 2 | 3 | + | -4 | 4 | -5
Cc1cccc(C(O)C(O)c2cccc(C)n2)n1 (stereo unspecified) | 21 | 4 | -12 | . | 6 | + | -4 | 1 | 8
COc1cc2nc(CC(C)C)n(NC(=O)c3ccccc3Br)c(=O)c2cc1OC | -2 | 1 | -4 | 3 | 8 | i | . | . | .
CCOC(=O)c1c(NC(=O)CC(C)C)sc(C(C)=O)c1C | 0 | -1 | -26 | -2 | 0 | i | . | . | .
CCCC(=O)Nc1ccc(S(=O)(=O)Nc2cc(OC)nc(OC)n2)cc1 | -2 | -2 | 14 | . | 1 | i | . | . | .
Cc1ccc(-n2nnc3c(=O)n(CC(=O)NCc4ccccc4)cnc32)cc1 | 5 | -5 | 28 | -2 | 11 | + | 49* | 26 | -19
O=C(c1ccc2c3c(cccc13)CC2)C1CCCN(Cc2cccnc2)C1 (stereo unspecified) | 1 | 2 | -20 | 3 | -1 | + | -10 | 1 | -17
C=CCn1c(NS(=O)(=O)c2ccccc2)c(S(=O)(=O)c2ccc(C)cc2)c2nc3ccccc3nc21 | 5 | 1 | -11 | 3 | 1 | i | . | . | .
COc1ccc(N2C(=O)CCC(C(=O)NCc3ccccn3)C2c2ccc(OC)c(OC)c2)cc1 (stereo unspecified) | 2 | 0 | -4 | -1 | 2 | i | . | . | .
COC(=O)CS(=O)(=O)c1nnc([C@H](Cc2ccccc2)NC(=O)OC(C)(C)C)o1 | -1 | 10 | 21 | 2 | 6 | i | . | . | .
Clc1cccc(-c2nc3ccc(Br)cn3c2Cc2ccccc2)c1 | 21 | . | . | . | 8 | + | 35 | 11 | 8
Cc1ccc(-n2c(=O)c3cc4c(=O)n(-c5ccc(C)c(C)c5)c(=O)c4c(C(=O)c4ccc(C(=O)O)cc4)c3c2=O)cc1C | -58 | -1 | 9 | -1 | 84* | + | 4 | 11 | 39
CCn1c(Cc2ccccc2)nnc1SCC(=O)c1cccc([N+](=O)[O-])c1 | 4 | -1 | -4 | 1 | -3 | i | . | . | .
CSc1sc(C(=O)NCC2CC2)cc1S(=O)(=O)C(C)C | 1 | 5 | -12 | -2 | 0 | i | . | . | .
Cc1ccc(/C=C/C(=O)NCc2ccc3c(c2)OCO3)o1 | 0 | -2 | 20 | -1 | -3 | i | . | . | .
Brc1cccc(-c2nc3ccc(Br)cn3c2Cc2ccccc2)c1 | 24 | . | . | . | 11 | + | 21 | -24 | -1
Fc1ccc(-c2nc3c4ccccc4ccn3c2Cc2cccc(Cl)c2)cc1 | 10 | . | . | . | 1 | + | 68* | 4 | 74*
CCOc1ccc(C(c2c(C)[nH][nH]c2=O)c2c(C)[nH][nH]c2=O)cc1OC | 6 | 1 | 1 | -2 | -1 | i | . | . | .
NNC(=O)COc1ccc(F)cc1 | 32* | -1 | 19 | 1 | -2 | + | 1 | -25 | 0
SMILES | HNF4A DNA FP | CRFBP-R2 agonist | CRFR2-BP antag | TPT1 inh | CSN deneddyl inh | Rpn11 inh | Rpn11 confirm | MMP-2 counter | Thrombin FP
c1ccc(OCCn2c(-c3ccco3)nc3ccccc32)cc1 | 10 | -1 | 14 | 10 | 9 | + | -5 | -13 | -14
COc1ccc(N=C2S/C(=C\c3ccc(C)s3)C(=O)N2CC(C)C)cc1 | 3 | 3 | -15 | -1 | 2 | + | -3 | -3 | 3
Cc1ccnc2nc(C(=O)Nc3ccc(N4CCOCC4)cc3)nn12 | 7 | -2 | 14 | -2 | 0 | + | -5 | -49 | -10
CN(CC(=O)Nc1ccc(F)cc1)C(=O)CCc1nc2sc3c(c2c(=O)[nH]1)CCCC3 | 6 | 2 | -12 | 15 | 15 | + | 38 | -31 | 19
O=C(N/N=C/c1ccccc1F)c1cc2c(ccc3ccccc32)o1 | 39* | 0 | 7 | -1 | 23 | + | 99* | -11 | -16
O=C1CCCN1c1ccc(C(=O)N(Cc2nnc(-c3ccccc3Cl)o2)C2CC2)cc1 | 5 | 1 | -1 | 1 | -3 | i | . | . | .
CCOC(=O)c1c(NC(=O)CN2C(=O)NC3(CCC(CC)CC3)C2=O)sc(C)c1-c1ccc(C)cc1 (stereo unspecified) | -1 | -1 | -65 | 1 | 2 | i | . | . | .
O=C(/C(=C(\[O-])c1ccccc1)[n+]1ccc2ccccc2c1)c1ccccc1 | 23 | 4 | 11 | 23 | 7 | + | -34 | -47 | -38
Cn1c(SCC(=O)N/N=C/c2ccc([N+](=O)[O-])s2)nnc1-c1ccccc1 | 1 | 5 | -15 | -3 | 6 | i | . | . | .
O=C(O)CCc1ccc(-c2ccccc2)n1CC1CCCO1 (stereo unspecified) | -19 | -2 | -22 | 6 | 4 | + | 12 | -26 | 6
Nc1c(Cl)cnc(C(Cl)(Cl)Cl)c1Cl | 1 | -5 | 21 | -2 | -3 | i | . | . | .
CCN1C(=O)CS/C1=N\S(=O)(=O)c1ccccc1 | -4 | 2 | 3 | -4 | 2 | i | . | . | .
CC1(C)CC2CC(C)(CN2C(=O)COC(=O)Cn2[nH]c(=O)c3ccccc3c2=O)C1 (stereo unspecified) | 0 | 0 | -22 | -1 | -1 | i | . | . | .

Screens: PubChem BioAssay, several laboratories
